From ChEMBL document CHEMBL1143428, “Extended-spectrum-beta-lactamase-producing Enterobacteriaceae strains in various types of private health care centers” (2007)
Values after ≈ are worked out from the molar mass of the structure shown.

Tests used:
Assay type in all cases: functional
Klebsiella aerogenes [1] = assay: Antimicrobial activity against Enterobacter aerogenes Ea1 expressing TEM-24b AmpC +/- TEM-1 or TEM-2 gene
How it was run: (§1)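 β-Lactam MICs (μg/ml) measured against clinical Enterobacteriaceae isolates collected from private health care centers. Enzyme content of each isolate was assigned by isoelectric focusing, PCR with blaTEM/blaSHV/blaCTX-M primers and sequencing, with cloning to separate coexisting TEM or SHV genes. In combination tests, the β-lactamase inhibitor clavulanic acid was held at a fixed 2 μg/ml.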

Klebsiella aerogenes [2] = assay: Antimicrobial activity against Enterobacter aerogenes Ea1 expressing TEM-24b gene
How it was run: (§2)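 Clinical isolates from private health care centers. β-Lactamase content was assigned by isoelectric focusing, PCR with blaTEM-, blaSHV- and blaCTX-M-specific primers, and sequencing. MICs (μg/ml) were reported for amoxicillin, cefoxitin, cefotaxime, ceftazidime, imipenem and ertapenem. Amoxicillin, cefotaxime and ceftazidime were also tested with clavulanic acid held at a fixed 2 μg/ml.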

Klebsiella aerogenes [3] = assay: Antimicrobial activity against Enterobacter aerogenes Ea2 expressing TEM-3 AmpC gene; how it was run: as §2
Klebsiella aerogenes [4] = assay: Antimicrobial activity against Enterobacter aerogenes Ea2 expressing TEM-3 gene; how it was run: as §2
Escherichia coli [5] = assay: Antimicrobial activity against Escherichia coli Ec2 containing pEc1-B plasmid expressing CTX-M-15 TEM-1 OXA-1 gene; how it was run: as §2
Escherichia coli [6] = assay: Antimicrobial activity against Escherichia coli Ec2-a containing pEc1-C plasmid expressing CTX-M-15 OXA-1 gene; how it was run: as §2
Escherichia coli [7] = assay: Antimicrobial activity against Escherichia coli Ec2 containing pEc1-D plasmid expressing CTX-M-15 TEM-1 OXA-1gene; how it was run: as §1
Escherichia coli [8] = assay: Antimicrobial activity against Escherichia coli Ec3 expressing CTX-M-15 TEM-1 OXA-1 gene; how it was run: as §1
Escherichia coli [9] = assay: Antimicrobial activity against Escherichia coli Ec4 expressing CTX-M-1 AmpC gene; how it was run: as §1
Escherichia coli [10] = assay: Antimicrobial activity against Escherichia coli Ec5 expressing CTX-M-2 TEM-1 gene; how it was run: as §1
Escherichia coli [11] = assay: Antimicrobial activity against Escherichia coli Ec7 expressing SHV-12 IRT-6 gene; how it was run: as §2
Escherichia coli [12] = assay: Antimicrobial activity against Escherichia coli Ec8 expressing TEM-21 AmpC gene; how it was run: as §2
Escherichia coli [13] = assay: Antimicrobial activity against Escherichia coli Ec9 expressing TEM-24b TEM-26 gene; how it was run: as §1
Klebsiella pneumoniae [14] = assay: Antimicrobial activity against Klebsiella pneumoniae Kp1 expressing SHV-4 gene; how it was run: as §1
Klebsiella pneumoniae [15] = assay: Antimicrobial activity against Klebsiella pneumoniae Kp2 expressing TEM-15 gene; how it was run: as §1
Klebsiella pneumoniae [16] = assay: Antimicrobial activity against Klebsiella pneumoniae Kp2 expressing TEM-15 TEM-17 TEM-1 gene; how it was run: as §1
Klebsiella pneumoniae [17] = assay: Antimicrobial activity against Klebsiella pneumoniae Kp3 expressing SHV-2a TEM-1 gene; how it was run: as §1
Klebsiella pneumoniae [18] = assay: Antimicrobial activity against Klebsiella pneumoniae Kp4 expressing SHV-12 SHV-1 and plasmid-mediated cephalosporinase CMY-4; how it was run: as §1
Klebsiella pneumoniae [19] = assay: Antimicrobial activity against Klebsiella pneumoniae Kp5 expressing plasmid-mediated cephalosporinase ACC-1 and TEM-1; how it was run: as §1
Proteus mirabilis [20] = assay: Antimicrobial activity against Proteus mirabilis Pm1-Pm3 expressing TEM-24b gene; how it was run: as §2
Proteus mirabilis [21] = assay: Antimicrobial activity against Proteus mirabilis Pm4 expressing TEM-21 gene; how it was run: as §2
Enterobacter cloacae = assay: Antimicrobial activity against Enterobacter cloacae Ecl1 expressing TEM-24b AmpC TEM-1 gene; how it was run: as §1
Morganella morganii = assay: Antimicrobial activity against Morganella morganii expressing TEM-24b AmpC gene; how it was run: as §1
Klebsiella oxytoca = assay: Antimicrobial activity against Klebsiella oxytoca expressing TEM-11 gene; how it was run: as §2
Escherichia coli [22] = assay: Antimicrobial activity against Escherichia coli Ec6 expressing CTX-M-14 gene; how it was run: as §1
Escherichia coli [23] = assay: Antimicrobial activity against Escherichia coli Ec1 containing pEc1-A plasmid expressing CTX-M-15 TEM-1 OXA-1 gene; how it was run: as §1
Escherichia coli [24] = assay: Antimicrobial activity against Escherichia coli Ec10 expressing TEM-24b gene; how it was run: as §1

| SMILES | MIC (Klebsiella aerogenes [1]) | MIC (Klebsiella aerogenes [2]) | MIC (Klebsiella aerogenes [3]) | MIC (Klebsiella aerogenes [4]) | MIC (Escherichia coli [5]) | MIC (Escherichia coli [6]) | MIC (Escherichia coli [7]) | MIC (Escherichia coli [8]) | MIC (Escherichia coli [9]) | MIC (Escherichia coli [10]) | MIC (Escherichia coli [11]) | MIC (Escherichia coli [12]) | MIC (Escherichia coli [13]) | MIC (Klebsiella pneumoniae [14]) | MIC (Klebsiella pneumoniae [15]) | MIC (Klebsiella pneumoniae [16]) | MIC (Klebsiella pneumoniae [17]) | MIC (Klebsiella pneumoniae [18]) | MIC (Klebsiella pneumoniae [19]) | MIC (Proteus mirabilis [20]) | other results |
| --- | --- | --- | --- | --- | --- | --- | --- | --- | --- | --- | --- | --- | --- | --- | --- | --- | --- | --- | --- | --- | --- |
| C[C@@H](O)[C@H]1C(=O)N2C(C(=O)O)=C(SCCNC=N)C[C@H]12 [IMIPENEM ANHYDROUS] | 0.5 µg/mL (≈ 1.67 µM) | 0.5 µg/mL (≈ 1.67 µM) | 1 µg/mL (≈ 3.34 µM) | 0.5 µg/mL (≈ 1.67 µM) | 0.5 µg/mL (≈ 1.67 µM) | 0.5 µg/mL (≈ 1.67 µM) | 0.5 µg/mL (≈ 1.67 µM) | 0.5 µg/mL (≈ 1.67 µM) | 1 µg/mL (≈ 3.34 µM) | 0.5 µg/mL (≈ 1.67 µM) | 0.5 µg/mL (≈ 1.67 µM) | 0.5 µg/mL (≈ 1.67 µM) | 0.5 µg/mL (≈ 1.67 µM) | 0.5 µg/mL (≈ 1.67 µM) | 0.5 µg/mL (≈ 1.67 µM) | 0.5 µg/mL (≈ 1.67 µM) | 1 µg/mL (≈ 3.34 µM) | 1 µg/mL (≈ 3.34 µM) | 0.5 µg/mL (≈ 1.67 µM) | 1 µg/mL (≈ 3.34 µM) | MIC (Proteus mirabilis [21]): 1 µg/mL (≈ 3.34 µM); MIC (Enterobacter cloacae): 1 µg/mL (≈ 3.34 µM); MIC (Morganella morganii): 4 µg/mL (≈ 13.4 µM); MIC (Klebsiella oxytoca): 0.5 µg/mL (≈ 1.67 µM); MIC (Escherichia coli [22]): 0.5 µg/mL (≈ 1.67 µM) |
| C[C@@H](O)[C@H]1C(=O)N2C(C(=O)O)=C(S[C@@H]3CN[C@H](C(=O)Nc4cccc(C(=O)O)c4)C3)[C@H](C)[C@H]12 [ERTAPENEM] | 0.05 µg/mL (≈ 0.105 µM) | 0.02 µg/mL (≈ 0.0421 µM) | 0.2 µg/mL (≈ 0.421 µM) | 0.02 µg/mL (≈ 0.0421 µM) | 0.1 µg/mL (≈ 0.21 µM) | 0.2 µg/mL (≈ 0.421 µM) | 0.05 µg/mL (≈ 0.105 µM) | 0.1 µg/mL (≈ 0.21 µM) | 0.05 µg/mL (≈ 0.105 µM) | 0.05 µg/mL (≈ 0.105 µM) | 0.2 µg/mL (≈ 0.421 µM) | 0.1 µg/mL (≈ 0.21 µM) | ≤ 0.01 µg/mL | 0.02 µg/mL (≈ 0.0421 µM) | 0.02 µg/mL (≈ 0.0421 µM) | 0.1 µg/mL (≈ 0.21 µM) | 0.02 µg/mL (≈ 0.0421 µM) | 0.01 µg/mL (≈ 0.021 µM) | 0.05 µg/mL (≈ 0.105 µM) | 0.01 µg/mL (≈ 0.021 µM) | MIC (Escherichia coli [23]): 0.05 µg/mL (≈ 0.105 µM); MIC (Escherichia coli [24]): 0.02 µg/mL (≈ 0.0421 µM); MIC (Proteus mirabilis [21]): 0.01 µg/mL (≈ 0.021 µM); MIC (Enterobacter cloacae): 0.5 µg/mL (≈ 1.05 µM); MIC (Morganella morganii): 0.02 µg/mL (≈ 0.0421 µM); MIC (Klebsiella oxytoca): 0.1 µg/mL (≈ 0.21 µM); MIC (Escherichia coli [22]): 0.02 µg/mL (≈ 0.0421 µM) |
| CC(C)(O/N=C(\C(=O)N[C@@H]1C(=O)N2C(C(=O)[O-])=C(C[n+]3ccccc3)CS[C@H]12)c1csc(N)n1)C(=O)O [CEFTAZIDIME] | 256 µg/mL (≈ 468 µM) | 128 µg/mL (≈ 234 µM) | 16 µg/mL (≈ 29.3 µM) | 16 µg/mL (≈ 29.3 µM) | 16 µg/mL (≈ 29.3 µM) | 256 µg/mL (≈ 468 µM) | 1 µg/mL (≈ 1.83 µM) | 256 µg/mL (≈ 468 µM) | 8 µg/mL (≈ 14.6 µM) | 1 µg/mL (≈ 1.83 µM) | 128 µg/mL (≈ 234 µM) | 64 µg/mL (≈ 117 µM) | 128 µg/mL (≈ 234 µM) | 128 µg/mL (≈ 234 µM) | 32 µg/mL (≈ 58.5 µM) | 512 µg/mL (≈ 937 µM) | 256 µg/mL (≈ 468 µM) | 4 µg/mL (≈ 7.32 µM) | 64 µg/mL (≈ 117 µM) | 8 µg/mL (≈ 14.6 µM) | MIC (Escherichia coli [23]): 64 µg/mL (≈ 117 µM); MIC (Escherichia coli [24]): 256 µg/mL (≈ 468 µM); MIC (Proteus mirabilis [21]): 1 µg/mL (≈ 1.83 µM); MIC (Enterobacter cloacae): 512 µg/mL (≈ 937 µM); MIC (Morganella morganii): 128 µg/mL (≈ 234 µM); MIC (Klebsiella oxytoca): 128 µg/mL (≈ 234 µM); MIC (Escherichia coli [22]): 4 µg/mL (≈ 7.32 µM) |
| CO/N=C(\C(=O)N[C@@H]1C(=O)N2C(C(=O)O)=C(COC(C)=O)CS[C@H]12)c1csc(N)n1 [CEFOTAXIME] | 1 µg/mL (≈ 2.2 µM) | 1 µg/mL (≈ 2.2 µM) | 4 µg/mL (≈ 8.78 µM) | 0.2 µg/mL (≈ 0.439 µM) | 64 µg/mL (≈ 141 µM) | 256 µg/mL (≈ 562 µM) | 2 µg/mL (≈ 4.39 µM) | 512 µg/mL (≈ 1120 µM) | 64 µg/mL (≈ 141 µM) | 32 µg/mL (≈ 70.3 µM) | 16 µg/mL (≈ 35.1 µM) | 32 µg/mL (≈ 70.3 µM) | 1 µg/mL (≈ 2.2 µM) | 8 µg/mL (≈ 17.6 µM) | 8 µg/mL (≈ 17.6 µM) | 64 µg/mL (≈ 141 µM) | 2 µg/mL (≈ 4.39 µM) | 16 µg/mL (≈ 35.1 µM) | 8 µg/mL (≈ 17.6 µM) | 0.5 µg/mL (≈ 1.1 µM) | MIC (Escherichia coli [23]): 256 µg/mL (≈ 562 µM); MIC (Escherichia coli [24]): 2 µg/mL (≈ 4.39 µM); MIC (Proteus mirabilis [21]): 2 µg/mL (≈ 4.39 µM); MIC (Enterobacter cloacae): 64 µg/mL (≈ 141 µM); MIC (Morganella morganii): 16 µg/mL (≈ 35.1 µM); MIC (Klebsiella oxytoca): 1 µg/mL (≈ 2.2 µM); MIC (Escherichia coli [22]): 32 µg/mL (≈ 70.3 µM) |
| CO[C@@]1(NC(=O)Cc2cccs2)C(=O)N2C(C(=O)O)=C(COC(N)=O)CS[C@@H]21 [CEFOXITIN] | 512 µg/mL (≈ 1200 µM) | 8 µg/mL (≈ 18.7 µM) | 128 µg/mL (≈ 299 µM) | 32 µg/mL (≈ 74.9 µM) | 8 µg/mL (≈ 18.7 µM) | 8 µg/mL (≈ 18.7 µM) | 32 µg/mL (≈ 74.9 µM) | 32 µg/mL (≈ 74.9 µM) | 64 µg/mL (≈ 150 µM) | 4 µg/mL (≈ 9.36 µM) | 64 µg/mL (≈ 150 µM) | 128 µg/mL (≈ 299 µM) | 4 µg/mL (≈ 9.36 µM) | 16 µg/mL (≈ 37.4 µM) | 4 µg/mL (≈ 9.36 µM) | 64 µg/mL (≈ 150 µM) | 4 µg/mL (≈ 9.36 µM) | 32 µg/mL (≈ 74.9 µM) | 8 µg/mL (≈ 18.7 µM) | 2 µg/mL (≈ 4.68 µM) | MIC (Escherichia coli [23]): 4 µg/mL (≈ 9.36 µM); MIC (Escherichia coli [24]): 8 µg/mL (≈ 18.7 µM); MIC (Proteus mirabilis [21]): 4 µg/mL (≈ 9.36 µM); MIC (Enterobacter cloacae): 512 µg/mL (≈ 1200 µM); MIC (Morganella morganii): 128 µg/mL (≈ 299 µM); MIC (Klebsiella oxytoca): 8 µg/mL (≈ 18.7 µM); MIC (Escherichia coli [22]): 4 µg/mL (≈ 9.36 µM) |
